Measurements: the EternaBench riboswitch data

Test system: MS2 coat protein
Test: apparent Kd, MS2 coat protein; higher = weaker binding; RNA-MaP array; theophylline 2 mM where present
How it was run: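 In 100 mM Tris-HCl pH 7.5, 80 mM KCl, 4 mM MgCl2, BSA, DTT, yeast tRNA and Tween-20, SNAP-549-labelled MS2 coat protein was titrated from 0.7 or 1.5 nM, doubling to 3 µM, over designs transcribed by stalled E. coli RNA polymerase on Illumina sequencing-chip clusters. This was done first without ligand, then with ligand held constant. After green signal was normalised to red-channel RNA signal and control-cluster median Fmax, the apparent Kd was taken as the median of filtered per-cluster binding-curve fits.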

[1] = designed as: OFF switch for theophylline, no ligand
[2] = ligand present: theophylline, designed as: OFF switch for theophylline
[3] = designed as: ON switch for theophylline, no ligand
[4] = ligand present: theophylline, designed as: ON switch for theophylline

Sequence | apparent Kd [1] [nM] | apparent Kd [2] [nM] | apparent Kd [3] [nM] | apparent Kd [4] [nM]
AAACAUUGCUCAGAUACCAGACAUGAGGAUCACCCAUGUACCAAGGUAACCGAAAGGCAUGUCCCUUGGCAGCUGAGCAAUGAAA | 13.7 | 240 |  | 
AAACGUUGCUCAGAUACCAGACAUGAGGAUCACCCAUGUACCAAGGUAAAGAAAUAACGUGUCCCUUGGCAGCUGAGCAACGAAA | 11 | 113 |  | 
AAACGUUGCUCAGAUACCAGACAUGAGGAUCACCCAUGUACCAAGGUACCCGAAAGGAAUGUCCCUUGGCAGCUGAGCAACGAAA | 9.57 | 21.6 |  | 
AAAUAGGUAGGAGAUACCAGAUACGUUAACAUGAGGAUCACCCAUGUGUAUGCACUUAGUGUCCCUUGGCAGCUCGAGGAUCUGG |  |  | 30.7 | 35.3
AACAUGAGGAUCACCCAUGUAAUAUGGGAUACCAGAGACGAAAGUCUCCCUUGGCAGCCCAAGCUGCUCCAUACGAAAGUAUGGU |  |  | 65.2 | 18
AACAUGAGGAUCACCCAUGUUUUAUGGGAUACCAGAGACGAAAGUCUCCCUUGGCAGCCCAAGCUGCUCCAUACGAAAGUAUGGU |  |  | 14.3 | 14
AAUAAAUCACAUGAGGAUCACCCAUGUGAUACCAGCCUGGAAACAGGCCCUUGGCAGCACAUGAGGAUCACCCAUGUGCUAAAUA | 8.81 | 8.4 |  | 
AAUGAACAUGAGGAUCACCCAUGUCGUGAUACCAGCCGUAAGAGUGGCCCUUGGCAGCGCCAUGAGGACAACAACAUACAUGAGG |  |  | 24.3 | 27
ACACACAUGAGGAUCACCCAUGUAAUAGAUACCAGUGACGCGGUGCACCCUUGGCAGCUGCUGCUGAGUGAUGGUUCCCUCGGAA | 21.1 | 34.7 |  | 
ACACAUGAGGAUCACCCAUGUCCAAUAGAUACCAGUGAUACGGUGCACCCUUGGCAGCUGUUGCUGAGUGAUGGUUCCCUCGGAA |  |  | 125 | 164
ACAUCCAGAUUAAUCGUGGGCAUACUCGAUACCAGUAUUUUAAUCUACCCUUGGCAGCGACAUGAGGAUCACCCAUGUGCGAUGA | 12.8 | 21.1 |  | 
ACAUGAAGAACAGCGGUGGGCGCGCUCGAUACCAGUAUUUUAACCUACCCUUGGCAGCGACAUGAGGAUCACCCAUGUGAGAUGA | 17.3 | 26.9 |  | 
ACAUGAGGAUCACCCAUGUCACGGCACGAUACCAGCUGAUCCGGUGGCCCUUGGCAGCGUCACGUUUGGUCCCGCGGAUGACACG |  |  | 64.3 | 60.4
ACAUGAGGAUCACCCAUGUUCCUCGCCGAUACCAGUGAAGAAGAACGCCCUUGGCAGCGGAAAGAAUAUAUUGGAGAUGAUAUAU | 219 | 316 |  | 
ACGACGCAUACAGAUACCAGUAGAACAUGAGGAUCACCCAUGUCUGAGGCGCUCCGCCACUGCCCUUGGCAGCUGUAUGCGUCAG |  |  | 9.7 | 14.2
ACGACGCAUAGUGAUACCAGUAGAACAUGAGGAUCACCCAUGUCAGAUAUGUUCUAAUACUGCCCUUGGCAGCACUAUGCGUCAG |  |  | 260 | 134
ACGUCCGGAUUGAUCGUGGGCAUGGUCGAUACCAGUAUUUUAAUCUACCCUUGGCAGCGACAUGAGGAUCACCCAUGUGCGAUGA | 16.9 | 42.6 |  | 
ACUAGUUGUGCAGAUACCAGACAUGAGGAUCACCCAUGUUUGGGAUCUAAUGAUCAUCUUGUCCCUUGGCAGCUGUACAUCUAGA | 78.5 | 33.9 |  | 
AGACAUGUAGGAUAAUUGACUAUUACAGAUACCAGACUGUCUAAUGUCCCUUGGCAGCUGCAUUACAUGAGGAUCACCCAUGUUA | 22.6 | 20.2 |  | 
AGCAUGUUAUCAGAUACCAGACAUCUUUUAAUACAUAUUACAUGAGGAUCACCCAUGUUGGUCCCUUGGCAGCUGAAAUAUUUCA |  |  | 256 | 80.5
AGCCCAUUACAUGAGGAUCACCCAUGUGAUACCAGUCAGGAAACUGACCCUUGGCAGCGCAUGAGGAUCACCCAUGCGCUGGGCA | 12 | 11.4 |  | 
AGCCCUGUGCUAGAUACCAGCUACAUGAGGAUCACCCAUGUGCGUCAGAAAUGACUGUGUAGCCCUUGGCAGCUAAAUGCAUGUA | 11.8 | 28 |  | 
AGCGACAUGCGUGAUACCAGCUACAUGAGGAUCACCCAUGUAAGUAGGAAACUACUGUGUAGCCCUUGGCAGCACAAUGCAUGUC | 19.8 | 43.5 |  | 
AUAACAUGAGGAUCACCCAUGUAAGCAGAUACCAGCUAGGAAACUAGCCCUUGGCAGCUGCAAUCAUGGGUGUGGUAUCUGCUAA | 28.2 | 39.7 |  | 
AUAACAUGAGGAUCACCCAUGUAGAGUGAUACCAGACUACGUAAUGUCCCUUGGCAGCACAAGUAAAGUUACGAAUAAUGAUAGA |  |  | 179 | 50.8
